Laboratory results: publication PMC4143770 (Scientific Reports, 2014)
Residue numbers refer to the chain shown, from its start.

Legend:
[1] = biological target: T1, SmChb (chitinolytic β-GlcNAcase) (Serratia marcescens, UniProt Q54468); assay: Inhibition of SmChb; format: biochemical
T1 sequence (Q54468 28-885): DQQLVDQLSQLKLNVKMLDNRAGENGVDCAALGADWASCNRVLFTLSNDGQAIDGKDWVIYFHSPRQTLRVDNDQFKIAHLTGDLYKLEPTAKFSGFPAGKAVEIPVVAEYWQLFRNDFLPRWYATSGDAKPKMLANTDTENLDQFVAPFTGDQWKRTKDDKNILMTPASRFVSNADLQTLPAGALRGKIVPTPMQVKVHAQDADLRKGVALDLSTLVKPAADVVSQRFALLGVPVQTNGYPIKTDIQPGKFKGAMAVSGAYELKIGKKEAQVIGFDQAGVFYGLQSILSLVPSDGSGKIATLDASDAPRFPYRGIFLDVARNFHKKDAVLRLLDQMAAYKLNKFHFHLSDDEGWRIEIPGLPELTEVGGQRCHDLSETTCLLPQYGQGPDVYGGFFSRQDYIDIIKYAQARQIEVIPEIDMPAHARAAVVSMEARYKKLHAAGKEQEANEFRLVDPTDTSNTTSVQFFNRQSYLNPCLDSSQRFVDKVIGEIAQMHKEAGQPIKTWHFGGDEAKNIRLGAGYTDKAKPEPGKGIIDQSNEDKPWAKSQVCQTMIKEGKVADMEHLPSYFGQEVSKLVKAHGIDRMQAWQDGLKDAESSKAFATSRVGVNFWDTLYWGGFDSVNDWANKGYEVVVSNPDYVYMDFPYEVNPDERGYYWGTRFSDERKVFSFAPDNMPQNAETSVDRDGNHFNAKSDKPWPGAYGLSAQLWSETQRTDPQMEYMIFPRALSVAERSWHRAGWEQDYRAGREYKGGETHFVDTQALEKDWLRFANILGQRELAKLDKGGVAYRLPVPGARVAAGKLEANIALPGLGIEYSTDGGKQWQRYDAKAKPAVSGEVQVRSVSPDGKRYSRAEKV
How it was run: (§1)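 Recombinant O. furnacalis OfHex1, recombinant S. marcescens SmChb and purchased T. viride TvHex were assayed at 25°C with pNP-β-GlcNAc in 20 mM sodium phosphate, pH 6.0. After incubation, 0.5 M Na2CO3 was added and A405 measured. Ki used substrate at 0.075, 0.125 and 0.2 mM and an enzyme-specific inhibitor range. Ki and inhibition type came from linear Dixon-plot fitting.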

[2] = biological target: T2, SpHex (chitinolytic β-GlcNAcase) (Streptomyces plicatus, UniProt O85361); assay: Inhibition of SpHex; format: biochemical
T2 sequence (O85361 1-506): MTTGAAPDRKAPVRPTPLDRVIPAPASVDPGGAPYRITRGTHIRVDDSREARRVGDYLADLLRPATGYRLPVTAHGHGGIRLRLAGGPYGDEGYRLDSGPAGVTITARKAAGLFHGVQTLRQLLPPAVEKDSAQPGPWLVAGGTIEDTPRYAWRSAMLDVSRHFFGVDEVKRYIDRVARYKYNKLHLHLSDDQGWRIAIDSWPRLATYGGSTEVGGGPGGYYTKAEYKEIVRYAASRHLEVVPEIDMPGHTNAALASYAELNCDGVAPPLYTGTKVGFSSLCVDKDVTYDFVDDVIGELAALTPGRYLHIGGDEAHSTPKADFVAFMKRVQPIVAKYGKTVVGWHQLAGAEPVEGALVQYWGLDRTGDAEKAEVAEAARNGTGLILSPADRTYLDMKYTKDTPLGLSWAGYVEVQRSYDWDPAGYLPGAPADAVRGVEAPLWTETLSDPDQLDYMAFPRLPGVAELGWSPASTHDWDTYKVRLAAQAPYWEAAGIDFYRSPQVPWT

[3] = biological target: HsHex (human glycoconjugate-lytic β-GlcNAcase) (Homo sapiens, UniProt P07686); assay: Inhibition of HsHex, pNP-β-GlcNAc substrate, Dixon plots; format: biochemical
Chain of HsHex (human glycoconjugate-lytic β-GlcNAcase) (P07686 122-311 limits assumed): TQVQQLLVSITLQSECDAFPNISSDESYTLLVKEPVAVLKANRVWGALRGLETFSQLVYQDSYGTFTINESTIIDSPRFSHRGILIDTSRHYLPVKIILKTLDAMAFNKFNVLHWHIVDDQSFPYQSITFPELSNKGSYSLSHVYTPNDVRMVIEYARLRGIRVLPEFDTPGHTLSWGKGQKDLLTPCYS
Chain of HsHex (human glycoconjugate-lytic β-GlcNAcase) (P07686 315-556 limits assumed): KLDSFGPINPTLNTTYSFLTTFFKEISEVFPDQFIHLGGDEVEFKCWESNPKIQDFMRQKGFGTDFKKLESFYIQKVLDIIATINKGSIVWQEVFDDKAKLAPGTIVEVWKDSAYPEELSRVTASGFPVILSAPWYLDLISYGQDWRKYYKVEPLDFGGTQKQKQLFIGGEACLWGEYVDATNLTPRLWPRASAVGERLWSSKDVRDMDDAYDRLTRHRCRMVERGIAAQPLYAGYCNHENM

[4] = biological target: T3, OfHex1 (chitinolytic β-GlcNAcase) (Ostrinia furnacalis, UniProt Q06GJ0); assay: Inhibition of OfHex1, pNP-β-GlcNAc substrate, Dixon plots; format: biochemical
T3 sequence (Q06GJ0 23-594): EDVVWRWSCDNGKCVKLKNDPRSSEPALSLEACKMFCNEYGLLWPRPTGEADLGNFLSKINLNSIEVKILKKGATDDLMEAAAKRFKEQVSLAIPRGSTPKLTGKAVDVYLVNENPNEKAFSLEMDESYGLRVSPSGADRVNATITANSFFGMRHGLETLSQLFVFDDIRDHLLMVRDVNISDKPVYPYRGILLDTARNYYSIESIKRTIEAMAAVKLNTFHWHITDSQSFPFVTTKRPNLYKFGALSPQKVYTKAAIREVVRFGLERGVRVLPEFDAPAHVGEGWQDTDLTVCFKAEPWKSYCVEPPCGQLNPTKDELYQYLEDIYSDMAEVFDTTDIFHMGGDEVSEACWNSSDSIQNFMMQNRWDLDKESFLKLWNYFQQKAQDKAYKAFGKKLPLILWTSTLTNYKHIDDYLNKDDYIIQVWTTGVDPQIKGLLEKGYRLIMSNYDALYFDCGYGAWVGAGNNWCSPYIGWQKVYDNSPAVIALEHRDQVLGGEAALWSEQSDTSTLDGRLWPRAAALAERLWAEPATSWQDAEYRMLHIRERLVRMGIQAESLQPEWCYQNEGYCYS
How it was run: as §1

[5] = tested on: BoHex (glycoconjugate-lytic β-GlcNAcase); assay: Inhibition of BoHex; format: biochemical, bovine
How it was run: (§2)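 Purchased bovine Hex, recombinant O. furnacalis OfHex2 and the OfHex1 W490A mutant were assayed at 25°C with pNP-β-GlcNAc. Reactions were stopped with 0.5 M Na2CO3 and A405 was recorded. Where Ki was determined, substrate was 0.075, 0.125 and 0.2 mM, with values from linear Dixon-plot fits. W490A was also tested at 100 µM inhibitor.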

OfHex1 (W490A) = biological target: T4, OfHex1 (W490A) (Ostrinia furnacalis, UniProt Q06GJ0, W490A); assay: Inhibition of mutant OfHex1-W490A; format: biochemical
T4 sequence (Q06GJ0 23-594 W490A): T3 sequence (Q06GJ0 23-594) with W468A
How it was run: as §2

[6] = biological target: TvHex (chitinolytic β-GlcNAcase); assay: Inhibition of TvHex; format: biochemical, Trichoderma viride; conditions: read-out: Ki for TvHex; pNP-β-GlcNAc, pH 6.0
How it was run: as §1

[7] = tested on: OfHex2 (glycoconjugate-lytic β-GlcNAcase); assay: Inhibition of OfHex2; format: biochemical, O. furnacalis
How it was run: as §2

[8] = tested on: CeHex (glycoconjugate-lytic β-GlcNAcase); assay: Inhibition of CeHex; format: biochemical, Canavalia ensformis
[9] = tested on: glycoconjugate-lytic β-GlcNAcases from plant and human; conditions: cited from earlier work

| SMILES | Ki [1] | Ki [2] | Ki [3] | Inhibition of HsHex at 100 µM ([3]; 100 µM) | Ki [4] | Type of inhibition toward OfHex1 (Dixon plots) [4] | Increment in inhibitory activity against OfHex1 compared to Q1 ([4]; Q2 versus Q1, from Ki) | Inhibition of BoHex [5] | Ki (OfHex1 (W490A)) | Ki [6] | Inhibition of OfHex2 [7] | Inhibition of CeHex [8] | Type of inhibition toward HsHex (Dixon plots) ([3]; Dixon plots) | Inhibition of OfHex1-W490A at 100 µM (OfHex1 (W490A); 100 µM) | Activity toward glycoconjugate-lytic β-GlcNAcases from plant and human [9] |
| --- | --- | --- | --- | --- | --- | --- | --- | --- | --- | --- | --- | --- | --- | --- | --- |
| Cc1nnc(CNCCN2C(=O)c3cccc4c(N(C)C)ccc(c34)C2=O)s1 [Q2, 6-(dimethylamino)-2-(2-(((5-methyl-1,3,4-thiadiazol-2-yl)methyl)amino)ethyl)-1H-benzo[de]isoquinoline-1,3(2H)-dione] | 8.25 µM | 74.8 µM | > 100 µM | does not inhibit | 0.31 µM | competitive | 13 fold | does not inhibit | > 100 µM | 25 µM | does not inhibit | does not inhibit |  |  |  |
| Cc1nnc(CNCCN2C(=O)c3cccc4cccc(c34)C2=O)s1 [Q1, 2-(2-(((5-methyl-1,3,4-thiadiazol-2-yl)methyl)amino)ethyl)-1H-benzo[de]isoquinoline-1,3(2H)-dione] |  |  | 2.15 µM |  | 4.28 µM | competitive inhibitor |  |  | > 100 µM |  |  |  | competitive inhibitor | could not inhibit |  |
| CC(=O)NC1C(O)O[C@H](CO)[C@@H](O[C@@H]2O[C@H](CO)[C@@H](O[C@@H]3O[C@H](CO)[C@@H](O[C@H]4O[C@H](CO)[C@@H](O)[C@H](O)[C@H]4[N+](C)(C)C)[C@H](O)[C@H]3NC(C)=O)[C@H](O)[C@H]2NC(C)=O)[C@@H]1O (stereo partly shown) [TMG-chitotriomycin] |  |  |  |  |  |  |  |  |  |  |  |  |  |  | not active |
